In experiment [1] the test system is SpyCatcher003. The experiment in a line: Isothermal titration calorimetry. The experiment is classed as binding, Streptococcus pyogenes. As to conditions: PBS pH 7.4, 25 °C. On the technique in general: ITC needs no label: the signal is the heat of the interaction.
Experiment [2] has as its target SpyCatcher002-555. The experiment in a line: FRET or BRET.
Experiment [3] has as its target SpyCatcher003. Put plainly: SPR. On the technique in general: Surface plasmon resonance follows binding to a sensor surface in real time, without labels.
Another experiment has as its target SpyCatcher003-555. Put plainly: FRET or BRET. For orientation: Bioluminescence resonance energy transfer reports proximity on the nanometre scale.
Experiment [4] addresses SpyCatcher003-sfGFP. Put plainly: covalent reaction.
Experiment [5] has as its target SpyCatcher003. The experiment in a line: covalent reaction followed by SDS/PAGE with Coomassie staining.
Experiment [6] has as its system SpyCatcher003-sfGFP. Put plainly: Comparison of stages of SpyTag development. The experiment is classed as biochemical. The following applies: 10 nM each, 10 min, SPG buffer pH 7.0 + 0.2% BSA, 25 °C; n = 3.
In a further experiment the test system is SpyCatcher002-sfGFP. As to conditions: cited from earlier work.
The subject of experiment [7] is SpyCatcher002-555. Put plainly: Stopped-flow FRET kinetics. The experiment is classed as binding, Streptococcus pyogenes. The following applies: PBS pH 7.4, 25 °C; mean ± 1 SD, n = 4. In outline:
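Stopped-flow fluorescence with 1:1 mixing at 25 °C in PBS pH 7.4, excitation 480 nm, emission through a 515-nm long-pass filter. The SpyTag variant-mClover3 was at 100 nM final against pseudo-first-order SpyCatcher variant-555 at 400 to 1,000 nM. kon came from a linear fit of the first-phase kobs against SpyCatcher variant concentration.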

The text below walks through data of article PMC6936558 (Proceedings of the National Academy of Sciences of the …, 2019).

pKd: −log10 of the molar value. Several values for one entry are separate records, joined by “and”; a condition that tells them apart may be missing. Equal entries are not always repeated.

Take RGVPHIVMVAAYKRYK [SpyTag003 DA-MBP]: the “affinity by ITC” value in the experiment on SpyCatcher003 [1] is given as “too tight to measure by ITC”.
As usually defined, the kon is the rate constant with which the complex forms. A lower kon goes with slower complex formation. As to SpyTag002-mClover3 (peptide), the kon with SpyCatcher002-555 [2] is 420000 M⁻¹ s⁻¹.
A word on the pKd: it is the Kd on a negative log10 scale, so that one unit is a factor of ten. Read a high pKd as a small Kd. SpyTag003 DA-MBP (peptide) showed a pKd with SpyCatcher003 [3] of 7.68.
As for SpyTag003 DA-mClover3 (peptide), in the experiment with SpyCatcher003-555, the dissociation rate constant, first phase of the chase (90% of signal change) is 0.009 s⁻¹; the dissociation rate constant, second phase of the chase (10% of signal change) is 0.002 s⁻¹; the estimated Kd of one version of the complex (dissociation rate constant / kon) is 3 nM and 13 nM; the kobs2 (second phase) was found to be 0.08 s⁻¹. Further, in the experiment with SpyCatcher003-555, the kobs3 (third phase) came to 0.004 s⁻¹ and the kon came to 680000 M⁻¹ s⁻¹.
By koff is commonly meant the rate constant with which the complex falls apart. Read a low koff as a long-lived complex. Regarding SpyTag003-mClover3 (peptide), in the experiment with SpyCatcher003-555, the decrease in donor (mClover3) peak fluorescence intensity worked out at 35%; the kobs1 (first phase, 500 nM SpyCatcher003-555) was found to be 0.54 s⁻¹; the kobs2 (second phase, 500 nM SpyCatcher003-555) was determined as 0.016 s⁻¹; the kobs3 (third phase, 500 nM SpyCatcher003-555) was 0.004 s⁻¹. In the experiment with SpyCatcher003-555, this substance came in with a koff of 0.26 s⁻¹ and a kon of 620000 M⁻¹ s⁻¹.
Consider “SpyTag003-maltose binding protein (MBP) (peptide)”, for which the percent completion of the covalent reaction (10 nM each, 15 min) with SpyCatcher003-sfGFP [4] was over 90%. In the experiment with SpyCatcher003 [5], this substance returned a percent completion of the covalent reaction (SpyCatcher003 in excess) of over 99% and a percent completion of the covalent reaction (SpyTag003 in excess) of over 99%.
In the case of VPHIVMVDAYKRYK [SpyTag002 T112H], the “effect of Tag mutation on reaction rate” value in the experiment with SpyCatcher003-sfGFP [6] is given as “enhanced reaction rate”.
Take VPTIVMVDAYKRYK [SpyTag002]: in the experiment on SpyCatcher002-sfGFP (by phage display selection, SpyTag002 and SpyCatcher002), the “improvement of rate of reaction over SpyTag/SpyCatcher” value is listed as over 12 fold. Further, in the experiment with SpyCatcher002-sfGFP (previously shown), the “second-order rate constant, SpyTag002/SpyCatcher002” value was 20000 M⁻¹ s⁻¹. In addition, the “association rate constant (kon)” value with SpyCatcher002-555 [7] was 4.2 ± 0.5 × 10^5 M^−1 s^−1.
